ChEMBL document CHEMBL1142136, “Contribution of target gene mutations and efflux to decreased susceptibility of Salmonella enterica serovar typhimurium to fluoroquinolones and other antimicrobials” (2007)
Converted amounts (≈) assume the structure as drawn.

Legend:
Type in all cases: functional, Salmonella enterica subsp. enterica serovar Typhimurium
Salmonella typhimurium [1] = experiment: Antimicrobial activity against Salmonella enterica serovar Typhimurium S21-3 with GyrA S83F, ParC S80I mutation
Procedure, shortened: (§1)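 MICs measured by broth microdilution on the Sensititre automated system and interpreted by CLSI broth microdilution standards. Ciprofloxacin was also tested by agar dilution, widening the range to 0.0075–128 μg/ml. Quality control strains were E. coli ATCC 25922 and 35218, E. faecalis ATCC 29212, S. aureus ATCC 29213 and P. aeruginosa ATCC 27853.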

Salmonella typhimurium [2] = experiment: Antimicrobial activity against Salmonella enterica serovar Typhimurium CHS38 gyrA+ with GyrA D87G mutation; procedure, shortened: as §1
Salmonella typhimurium [3] = experiment: Antimicrobial activity against Salmonella enterica serovar Typhimurium CS9 acrAB::Kan with GyrA S83F, D87N, ParC S80I mutation; procedure, shortened: as §1
Salmonella typhimurium [4] = experiment: Antimicrobial activity against Salmonella enterica serovar Typhimurium S21; procedure, shortened: as §1
Salmonella typhimurium [5] = experiment: Antimicrobial activity against Salmonella enterica serovar Typhimurium CS3 gyrA+ with GyrA S83F, D87N, ParC S80I mutation; procedure, shortened: as §1
Salmonella typhimurium [6] = experiment: Antimicrobial activity against Salmonella enterica serovar Typhimurium S21-2 acrAB::Kan with GyrA S83F, ParC S80I mutation; procedure, shortened: as §1
Salmonella typhimurium [7] = experiment: Antimicrobial activity against Salmonella enterica serovar Typhimurium S21-1 GyrA S83F mutant; procedure, shortened: as §1
Salmonella typhimurium [8] = experiment: Antimicrobial activity against Salmonella enterica serovar Typhimurium CS3 acrAB::Kan with GyrA S83F, D87N, ParC S80I mutation; procedure, shortened: as §1
Salmonella typhimurium [9] = experiment: Antimicrobial activity against Salmonella enterica serovar Typhimurium S21-4 gyrA+ with ParC S80I mutation; procedure, shortened: as §1
Salmonella typhimurium [10] = experiment: Antimicrobial activity against Salmonella enterica serovar Typhimurium CS9 with GyrA S83F, D87N, ParC S80I mutation; procedure, shortened: as §1
Salmonella typhimurium [11] = experiment: Antimicrobial activity against Salmonella enterica serovar Typhimurium CS1 tolC::Kan with GyrA S83F, D87N, ParC S80I mutation; procedure, shortened: as §1
Salmonella typhimurium [12] = experiment: Antimicrobial activity against Salmonella enterica serovar Typhimurium S21-2 gyrA+ with ParC S80I mutation; procedure, shortened: as §1
Salmonella typhimurium [13] = experiment: Antimicrobial activity against Salmonella enterica serovar Typhimurium CHS14 tolC::Kan with GyrA D87G mutant; procedure, shortened: as §1
Salmonella typhimurium [14] = experiment: Antimicrobial activity against Salmonella enterica serovar Typhimurium CHS18 gyrA+ with GyrA S38F mutation; procedure, shortened: as §1
Salmonella typhimurium [15] = experiment: Antimicrobial activity against Salmonella enterica serovar Typhimurium CS1 with GyrA S83F, D87N, ParC S80I mutation; procedure, shortened: as §1
Salmonella typhimurium [16] = experiment: Antimicrobial activity against Salmonella enterica serovar Typhimurium S21-4 with GyrA S83F, ParC S80I mutation; procedure, shortened: as §1
Salmonella typhimurium [17] = experiment: Antimicrobial activity against Salmonella enterica serovar Typhimurium CHS38 tolC::Kan with GyrA D87G mutation; procedure, shortened: as §1
Salmonella typhimurium [18] = experiment: Antimicrobial activity against Salmonella enterica serovar Typhimurium CHS14 acrAB::Kan with GyrA D87G mutation; procedure, shortened: as §1
Salmonella typhimurium [19] = experiment: Antimicrobial activity against Salmonella enterica serovar Typhimurium CHS14 gyrA+ with GyrA D87G mutation; procedure, shortened: as §1
Salmonella typhimurium [20] = experiment: Antimicrobial activity against Salmonella enterica serovar Typhimurium CS9 gyrA+ with GyrA S83F, D87N, ParC S80I mutation; procedure, shortened: as §1
Salmonella typhimurium [21] = experiment: Antimicrobial activity against Salmonella enterica serovar Typhimurium CHS18 with GyrA S38F mutation; procedure, shortened: as §1
Salmonella typhimurium [22] = experiment: Antimicrobial activity against Salmonella enterica serovar Typhimurium S21-4 acrAB::Kan with GyrA S83F, ParC S80I mutation; procedure, shortened: as §1
Salmonella typhimurium [23] = experiment: Antimicrobial activity against Salmonella enterica serovar Typhimurium S21-1 gyrA+; procedure, shortened: as §1
Salmonella typhimurium [24] = experiment: Antimicrobial activity against Salmonella enterica serovar Typhimurium CS3 tolC::Kan with GyrA S83F, D87N, parC S80I mutation; procedure, shortened: as §1
Salmonella typhimurium [25] = experiment: Antimicrobial activity against Salmonella enterica serovar Typhimurium S21-3 gyrA+ with ParC S80I mutation; procedure, shortened: as §1
Salmonella typhimurium [26] = experiment: Antimicrobial activity against Salmonella enterica serovar Typhimurium S21 gyrA+; procedure, shortened: as §1
Salmonella typhimurium [27] = experiment: Antimicrobial activity against Salmonella enterica serovar Typhimurium CHS38 acrAB::Kan with GyrA D87G mutation; procedure, shortened: as §1
Salmonella typhimurium [28] = experiment: Antimicrobial activity against Salmonella enterica serovar Typhimurium CS1 gyrA+ with GyrA S83F, D87N, ParC S80I mutation; procedure, shortened: as §1
Salmonella typhimurium [29] = experiment: Antimicrobial activity against Salmonella enterica serovar Typhimurium S21-2 with GyrA S83F, ParC S80I mutation; procedure, shortened: as §1
Salmonella typhimurium [30] = experiment: Antimicrobial activity against Salmonella enterica serovar Typhimurium CS1 acrAB::Kan with GyrA S83F, D87N, ParC S80I mutation; procedure, shortened: as §1
Salmonella typhimurium [31] = experiment: Antimicrobial activity against Salmonella enterica serovar Typhimurium CS9 tolC::Kan with GyrA S83F, D87N, ParC S80I mutation; procedure, shortened: as §1
Salmonella typhimurium [32] = experiment: Antimicrobial activity against Salmonella enterica serovar Typhimurium S21-4 tolC::Kan with GyrA S83F, ParC S80I mutation; procedure, shortened: as §1
Salmonella typhimurium [33] = experiment: Antimicrobial activity against Salmonella enterica serovar Typhimurium CHS38 with GyrA D87G mutation; procedure, shortened: as §1
Salmonella typhimurium [34] = experiment: Antimicrobial activity against Salmonella enterica serovar Typhimurium CHS18 acrAB::Kan with GyrA S38F mutation; procedure, shortened: as §1
Salmonella typhimurium [35] = experiment: Antimicrobial activity against Salmonella enterica serovar Typhimurium CHS14 with GyrA D87G mutation; procedure, shortened: as §1
Salmonella typhimurium [36] = experiment: Antimicrobial activity against Salmonella enterica serovar Typhimurium S21-3 acrAB::Kan with GyrA S83F, ParC S80I mutation; procedure, shortened: as §1
Salmonella typhimurium [37] = experiment: Antimicrobial activity against Salmonella enterica serovar Typhimurium CS3 with GyrA S83F, D87N, ParC S80I mutation; procedure, shortened: as §1
Salmonella typhimurium [38] = experiment: Antimicrobial activity against Salmonella enterica serovar Typhimurium S21 acrAB::Kan
Procedure, shortened: (§2)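 MICs by automated broth microdilution panels, interpreted to CLSI broth microdilution standards. Ciprofloxacin additionally tested by agar dilution across 0.0075 to 128 μg/ml. Quality control strains: E. coli ATCC 25922 and 35218, Enterococcus faecalis ATCC 29212, S. aureus ATCC 29213, P. aeruginosa ATCC 27853. Test strains are kanamycin-marked deletion mutants of ground-beef isolate S21.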

Salmonella typhimurium [39] = experiment: Antimicrobial activity against Salmonella enterica serovar Typhimurium S21-2 tolC::Kan with GyrA S83F, ParC S80I mutation; procedure, shortened: as §1
Salmonella typhimurium [40] = experiment: Antimicrobial activity against Salmonella enterica serovar Typhimurium CHS18 tolC::Kan with GyrA S38F mutation; procedure, shortened: as §1
Salmonella typhimurium [41] = experiment: Antimicrobial activity against Salmonella enterica serovar Typhimurium S21-3 tolC::Kan with GyrA S83F, ParC S80I mutation; procedure, shortened: as §1
Salmonella typhimurium [42] = experiment: Antimicrobial activity against Salmonella enterica serovar Typhimurium S21 tolC::Kan; procedure, shortened: as §2

SMILES: CC(=O)OCC1=C(C(=O)O)N2C(=O)[C@@H](NC(=O)Cc3cccs3)[C@H]2SC1 [CEPHALOTHIN]
- MIC (Salmonella typhimurium [1]): > 32 µg/mL
- MIC (Salmonella typhimurium [2]): 16 µg/mL (≈ 40.4 µM)
- MIC (Salmonella typhimurium [3]): 8 µg/mL (≈ 20.2 µM)
- MIC (Salmonella typhimurium [4]): < 2 µg/mL
- MIC (Salmonella typhimurium [5]): 8 µg/mL (≈ 20.2 µM)
- MIC (Salmonella typhimurium [6]): 8 µg/mL (≈ 20.2 µM)
- MIC (Salmonella typhimurium [7]): 8 µg/mL (≈ 20.2 µM)
- MIC (Salmonella typhimurium [8]): 8 µg/mL (≈ 20.2 µM)
- MIC (Salmonella typhimurium [9]): > 32 µg/mL
- MIC (Salmonella typhimurium [10]): 16 µg/mL (≈ 40.4 µM)
- MIC (Salmonella typhimurium [11]): 8 µg/mL (≈ 20.2 µM)
- MIC (Salmonella typhimurium [12]): > 32 µg/mL
- MIC (Salmonella typhimurium [13]): < 2 µg/mL
- MIC (Salmonella typhimurium [14]): 4 µg/mL (≈ 10.1 µM)
- MIC (Salmonella typhimurium [15]): 16 µg/mL (≈ 40.4 µM)
- MIC (Salmonella typhimurium [16]): > 32 µg/mL
- MIC (Salmonella typhimurium [17]): 8 µg/mL (≈ 20.2 µM)
- MIC (Salmonella typhimurium [18]): < 2 µg/mL
- MIC (Salmonella typhimurium [19]): < 2 µg/mL
- MIC (Salmonella typhimurium [20]): 8 µg/mL (≈ 20.2 µM)
- MIC (Salmonella typhimurium [21]): 4 µg/mL (≈ 10.1 µM)
- MIC (Salmonella typhimurium [22]): 8 µg/mL (≈ 20.2 µM)
- MIC (Salmonella typhimurium [23]): 8 µg/mL (≈ 20.2 µM)
- MIC (Salmonella typhimurium [24]): 8 µg/mL (≈ 20.2 µM)
- MIC (Salmonella typhimurium [25]): > 32 µg/mL
- MIC (Salmonella typhimurium [26]): < 2 µg/mL
- MIC (Salmonella typhimurium [27]): 8 µg/mL (≈ 20.2 µM)
- MIC (Salmonella typhimurium [28]): 8 µg/mL (≈ 20.2 µM)
- MIC (Salmonella typhimurium [29]): > 32 µg/mL
- MIC (Salmonella typhimurium [30]): 8 µg/mL (≈ 20.2 µM)
- MIC (Salmonella typhimurium [31]): 8 µg/mL (≈ 20.2 µM)
- MIC (Salmonella typhimurium [32]): 8 µg/mL (≈ 20.2 µM)
- MIC (Salmonella typhimurium [33]): 8 µg/mL (≈ 20.2 µM)
- MIC (Salmonella typhimurium [34]): 2 µg/mL (≈ 5.04 µM)
- MIC (Salmonella typhimurium [35]): 4 µg/mL (≈ 10.1 µM)
- MIC (Salmonella typhimurium [36]): 8 µg/mL (≈ 20.2 µM)
- MIC (Salmonella typhimurium [37]): 16 µg/mL (≈ 40.4 µM)
- MIC (Salmonella typhimurium [38]): < 2 µg/mL
- MIC (Salmonella typhimurium [39]): 8 µg/mL (≈ 20.2 µM)
- MIC (Salmonella typhimurium [40]): 2 µg/mL (≈ 5.04 µM)
- MIC (Salmonella typhimurium [41]): 8 µg/mL (≈ 20.2 µM)
- MIC (Salmonella typhimurium [42]): < 2 µg/mL

SMILES: NC[C@H]1O[C@H](O[C@H]2[C@H](O)[C@@H](O[C@H]3O[C@H](CO)[C@@H](O)[C@H](N)[C@H]3O)[C@H](N)C[C@@H]2N)[C@H](O)[C@@H](O)[C@@H]1O [KANAMYCIN]
- MIC (Salmonella typhimurium [2]): > 64 µg/mL
- MIC (Salmonella typhimurium [3]): > 64 µg/mL
- MIC (Salmonella typhimurium [4]): < 8 µg/mL
- MIC (Salmonella typhimurium [5]): > 64 µg/mL
- MIC (Salmonella typhimurium [8]): > 64 µg/mL
- MIC (Salmonella typhimurium [10]): < 8 µg/mL
- MIC (Salmonella typhimurium [11]): > 64 µg/mL
- MIC (Salmonella typhimurium [13]): > 64 µg/mL
- MIC (Salmonella typhimurium [14]): > 64 µg/mL
- MIC (Salmonella typhimurium [15]): < 8 µg/mL
- MIC (Salmonella typhimurium [17]): > 64 µg/mL
- MIC (Salmonella typhimurium [18]): > 64 µg/mL
- MIC (Salmonella typhimurium [19]): > 64 µg/mL
- MIC (Salmonella typhimurium [20]): > 64 µg/mL
- MIC (Salmonella typhimurium [21]): 8 µg/mL (≈ 16.5 µM)
- MIC (Salmonella typhimurium [22]): > 64 µg/mL
- MIC (Salmonella typhimurium [23]): < 8 µg/mL
- MIC (Salmonella typhimurium [24]): > 64 µg/mL
- MIC (Salmonella typhimurium [26]): < 8 µg/mL
- MIC (Salmonella typhimurium [27]): > 64 µg/mL
- MIC (Salmonella typhimurium [28]): > 64 µg/mL
- MIC (Salmonella typhimurium [30]): > 64 µg/mL
- MIC (Salmonella typhimurium [31]): > 64 µg/mL
- MIC (Salmonella typhimurium [33]): 8 µg/mL (≈ 16.5 µM)
- MIC (Salmonella typhimurium [34]): > 64 µg/mL
- MIC (Salmonella typhimurium [35]): < 8 µg/mL
- MIC (Salmonella typhimurium [37]): < 8 µg/mL
- MIC (Salmonella typhimurium [38]): > 64 µg/mL
- MIC (Salmonella typhimurium [40]): > 64 µg/mL
- MIC (Salmonella typhimurium [42]): > 64 µg/mL
